The source made the active and inactive calls. The calls are words filed in the database; no cut-off is given here.
Tests used:
[1] = (§1) Cytoprotective activity in rat INS-1E cells assessed as restoration of recombinant rat IL-1beta/recombinant mouse IFN-gamma and TNF-alpha-suppressed ATP level after 48 hrs by Cell Titer-Glo assay; type: functional, cell-based; conditions: for EC50: Rattus norvegicus, INS-1E, 48 h
Procedure, shortened: (§2)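 INS-1E rat insulinoma cells exposed 48 h to IL-1β 20 ng/mL, INF-γ 50 ng/mL and TNF-α 50 ng/mL, with or without increasing compound concentrations. Cellular ATP was measured as a viability surrogate and normalized to untreated controls.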

[2] = system: INS-1E; assay: (§3) Cytoprotective activity in rat INS-1E cells assessed as increase in recombinant rat IL-1beta/recombinant mouse IFN-gamma and TNF-alpha-suppressed glucose-stimulated insulin secretion preincubated for 48 hrs followed by KRBH buffer addition without glucose for 2 hrs and subsequently incubated with KRBH buffer in presence of glucose for 1 hr by ELISA; type: functional, cell-based
Procedure, shortened: (§4)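 Cytokine-exposed INS-1E cells (48 h; IL-1β 20 ng/mL, INF-γ 50 ng/mL, TNF-α 50 ng/mL) were co-treated with a compound dose series, and glucose-stimulated insulin secretion was measured. EC50 and maximum activity were derived from the dose-response. Mean ± SD of 2 independent experiments.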

[3] = (§5) Cytoprotective activity in rat INS-1E cells assessed as suppression of recombinant rat IL-1beta/recombinant mouse IFN-gamma and TNF-alpha-induced caspase-3 expression after 48 hrs by Caspase-Glo 3/7 assay; type: functional, cell-based; conditions: for IC50: Rattus norvegicus, INS-1E, 48 h
Procedure, shortened: (§6)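 INS-1E cells were given the 48 h cytokine cocktail (IL-1β 20 ng/mL, INF-γ 50 ng/mL, TNF-α 50 ng/mL) with rising compound concentrations. Caspase-3 activity, as a direct apoptosis readout, was normalized to untreated controls. Mean ± SD of 12 independent wells.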

[4] = (§7) Cytoprotective activity in rat INS-1E cells assessed as suppression of recombinant rat IL-1beta/recombinant mouse IFN-gamma and TNF-alpha-induced nitrite production after 48 hrs by Griess assay; type: functional, cell-based; conditions: for IC50: Rattus norvegicus, INS-1E, 48 h
Procedure, shortened: (§8)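 Nitrite production was measured in INS-1E cells after 48 h with IL-1β 20 ng/mL, INF-γ 50 ng/mL and TNF-α 50 ng/mL plus increasing compound concentrations. Mean ± SD of 12 independent wells.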

[5] = as §3; type: functional, cell-based; conditions: for EC50: Rattus norvegicus, INS-1E; procedure, shortened: as §4
[6] = system: INS-1E; assay: as §1; type: functional, cell-based; procedure, shortened: as §2
[7] = as §3, with “secretion at 5 uM” for “secretion”, “ELISA relative to control” for “ELISA”; type: functional
Procedure, shortened: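 After 48 h exposure to the cytokine cocktail (IL-1β 20 ng/mL, INF-γ 50 ng/mL, TNF-α 50 ng/mL) with 5 µM compound added, INS-1E insulin secretion was measured at low (2) and high (16) glucose. Results are compared with untreated and no-cytokine cells. Mean ± SD of 2 independent experiments.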

[8] = system: INS-1E; assay: as §5; type: functional, cell-based; procedure, shortened: as §6
[9] = system: INS-1E; assay: as §7; type: functional, cell-based; procedure, shortened: as §8
[10] = system: INS-1E; assay: Cytoprotective activity in rat INS-1E cells assessed as restoration of recombinant rat IL-1beta/recombinant mouse IFN-gamma and TNF-alpha-suppressed ATP level at 2 uM after 48 hrs by Cell Titer-Glo assay; type: functional, cell-based; procedure, shortened: as §2

IC50 [3] [µM]	IC50 [4] [µM]	EC50 [5] [µM]	Compound	%max [1] [%]	EC50 [1] [µM]	%max [2]	%max [3] [%]	%max [4] [%]	%max [5] [%]	Activity [6]	Activity [2]	fold change (FC) [7]	Activity [8]	Activity [9]	Activity [10]
> 30	> 30	–	COc1ccc(O)c(/C=N/NC(=O)c2ccc(-c3nc4cc(C)c(C)cc4[nH]3)cc2)c1	61	25.3	inactive	12	20	–	–	–	–	–	–	–
18.5	9.47	5.41	Cc1cc2nc(-c3ccc(C(=O)N/N=C/c4cc(O)c(O)c(O)c4)cc3)[nH]c2cc1C	98	0.968	–	68	85	91	Dose-dependent effect	Dose-dependent effect	>3	Dose-dependent effect	Dose-dependent effect	Active

Further lines, the compound ahead of its results:

Compound	IC50 [3] [µM]	IC50 [4] [µM]	EC50 [5] [µM]	%max [1] [%]	EC50 [1] [µM]	%max [2]	%max [3] [%]	%max [4] [%]	%max [5] [%]	Activity [6]	Activity [2]	fold change (FC) [7]	Activity [8]	Activity [9]	Activity [10]
COc1ccc(/C=N/NC(=O)c2ccc(-c3nc4cc(C)c(C)cc4[nH]3)cc2)c(O)c1	> 30	> 30	–	54	29.3	inactive	15	18	–	–	–	–	–	–	–
Cc1cc2nc(-c3ccc(C(=O)N/N=C/c4ccc(O)cc4O)cc3)[nH]c2cc1C	16.4	17.5	–	86	7.28	–	75	72	64	–	–	–	–	–	–
Cc1cc2nc(-c3ccc(C(=O)N/N=C/c4ccc(O)c(O)c4)cc3)[nH]c2cc1C	> 30	17.6	–	73	16.7	–	22	68	53	–	–	–	–	–	–
Cc1cc2nc(-c3ccc(C(=O)N/N=C/c4cccc(O)c4O)cc3)[nH]c2cc1C	9.48	11.4	8.32	89	3.17	–	82	79	84	Dose-dependent effect	Dose-dependent effect	–	Dose-dependent effect	Dose-dependent effect	–
Cc1cc2nc(-c3ccc(C(=O)N/N=C/c4cc(O)ccc4O)cc3)[nH]c2cc1C	8.81	17.3	13.3	93	2.57	–	84	71	71	Dose-dependent effect	Dose-dependent effect	–	Dose-dependent effect	Dose-dependent effect	–
